Measurements pooled from the literature.
Effect on: cell growth or viability

With `Cc1nc(Nc2ncc(C(=O)Nc3c(C)cccc3Cl)s2)cc(N2CC[C@H](O)C2)n1` the inhibition was 93% (MEG-01; ATP luminescence; 10 µM; 72 h).
With `CC(C)(C)c1cc(NC(=O)Nc2ccc(-c3cn4c(n3)sc3cc(OCCN5CCOCC5)ccc34)cc2)no1` the GI50 was under 0.1 nM (EOL1; 72 h).
With `CCCCCCCCCCCCCCCCCCOc1ccc(CC(=O)OCC[N+]2(C)CCCCC2)cc1` the inhibition was 10.8% (NCI-H522; SRB; 10 µM).
For `COCCC(=O)Nc1ccccc1/N=c1\cc(-c2ccc3c(c2)OCO3)oc2ccccc12`, the inhibition was 4.66% (A549; CCK-8; 1 µM).
The inhibition of `CCCCCCCCCCCCCCCCCCOc1cccc(CC(=O)OCC[N+](CC)(CC)CC)c1` is reported as 61.5% (NCI-H522; SRB; 10 µM).
`Cc1n[nH]c2ccc3nc(-c4ccc(C(=O)NCCN(C)C)cc4F)c4c(c3c12)CCCC4` gave a GI50 of 89 nM (EOL1; 72 h).
For `NCC(=O)Nc1ccccc1/N=c1\cc(-c2ccc3c(c2)OCCO3)oc2ccccc12`, the inhibition was -0.04% (A549; CCK-8; 1 µM).
With `Cc1n[nH]c2ccc3nc(-c4ccc(C(=O)NCCN(C)C)cc4)c4c(c3c12)CCCC4` the GI50 was 37 nM (EOL1; 72 h).
`CCCCCCCCCCCCCCCCCCOc1cccc(CC(=O)OCC[N+]2(C)CCOCC2)c1` gave an inhibition of 16.9% (NCI-H522; SRB; 10 µM).
For `Oc1cccc(-c2nc(N3CCOCC3)c3oc4ncccc4c3n2)c1`, the inhibition was 20.4% (A549; CCK-8; 1 µM).
`CCCS(=O)(=O)Oc1cc(C=NNC(=O)c2nc3ccccc3s2)ccc1OC` gave a cell death of 33% (PC-3; MTT; 100 µM; 48 h).
The inhibition of `CCCCCCCCCCCCCCCCCCOc1cccc(CC(=O)OCC[N+]2(C)CCCC2)c1` is reported as 36.6% (NCI-H522; SRB; 10 µM).
For `Nc1nc2ccc(-c3c/c(=N\c4ccccc4NC(=O)CCN4CCOCC4)c4ccccc4o3)cc2o1`, the inhibition was 16.4% (A549; CCK-8; 1 µM).
`CCCCCCCCCCCCCCCCCCOc1ccccc1CC(=O)OCCC[N+](C)(C)C` gave an inhibition of 63.7% (NCI-H522; SRB; 10 µM).
The GI50 of `CN(C)CCNC(=O)c1ccc(-c2nc3ccc4[nH]ncc4c3c3c2CCCC3)cc1` is reported as 149 nM (EOL1; 72 h).
`CCCCCCCCCCCCCCCCCCOc1ccc(CC(=O)OCC[N+]2(C)CCOCC2)cc1` gave an inhibition of 5.79% (NCI-H522; SRB; 10 µM).
`NCCC(=O)Nc1ccccc1/N=c1\cc(-c2ccc3nc(N)oc3c2)oc2ccccc12` gave an inhibition of 18.6% (A549; CCK-8; 1 µM).
`C=C(NC(=O)C(=C)NC(=O)c1csc(C2=N[C@@H]3c4csc(n4)[C@H]4NC(=O)c5csc(n5)[C@H]([C@](C)(O)[C@@H](C)O)NC(=O)[C@H]5CSC(=N5)/C(=C/C)NC(=O)[C@H]([C@@H](C)O)NC(=O)c5csc(n5)[C@]3(CC2)NC(=O)[C@H](C)NC(=O)C(=C)NC(=O)[C@H](C)NC(=O)[C@H]([C@@H](C)CC)N[C@@H]2C=Cc3c([C@H](C)O)cc(nc3[C@H]2O)C(=O)O[C@@H]4C)n1)C(N)=O` gave an EC50 of 900 nM (U-251).
With `CCCCCCCCCCCCCCCCCCOc1ccc(CC(=O)OCC[N+]2(C)CCCC2)cc1` the inhibition was 3.23% (NCI-H522; SRB; 10 µM).
The EC50 of `Cc1nc(NC(=O)N2CCC[C@H]2C(N)=O)sc1-c1ccnc(C(C)(C)C(F)(F)F)c1` is reported as 611 nM (NCI-H1048; ATP luminescence; 5 days).
The cell death of `O=c1[nH]cc(F)c(=O)[nH]1` is reported as 10.7% (PC-3; MTT; 100 µM; 48 h).
With `CN(C)CCNC(=O)c1ccc(-c2nc3ccc4[nH]ncc4c3c3c2CCCCC3)cc1` the GI50 was 143 nM (EOL1; 72 h).
The cell death of `COc1cc(C=NNC(=O)c2nc3ccccc3s2)ccc1O` is reported as 29.4% (PC-3; MTT; 100 µM; 48 h).
The inhibition of `NCCC(=O)Nc1ccccc1/N=c1\cc(-c2ccc3c(c2)OCCO3)oc2cc(F)ccc12` is reported as -8.9% (A549; CCK-8; 1 µM).
